# In the library only some 2.8% were active in any assay of this set; here they are far more common.
# NPY-Y1 PAM-ag: human NPY-Y1 potentiation or agonism, primary screen | P25929 | NPY-Y1 expressing cells, potentiator/agonist activation | activation, % at 3.6 µM | 220,000 tested, 0.37% active; in the data active means activation above about 33%, passing the limit was not always enough;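 further: cells stimulated with NPY at EC10 then isoproterenol at EC100; 0% = low agonist plus stimulus and 100% = saturating agonist plus stimulus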
# NPY-Y2 antag: NPY-Y2 (human) receptor antagonism. P49146. AID 793. NPY-Y2 expressing cells, antagonist mode. inhibition, % at 2.7 µM. 140,000 tested, 0.99% active; in the data active means inhibition above about 17%;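 further: 0% = vehicle with agonist challenge and 100% = reference antagonist with challenge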
# Target sequence (P49146 whole entry, looked up): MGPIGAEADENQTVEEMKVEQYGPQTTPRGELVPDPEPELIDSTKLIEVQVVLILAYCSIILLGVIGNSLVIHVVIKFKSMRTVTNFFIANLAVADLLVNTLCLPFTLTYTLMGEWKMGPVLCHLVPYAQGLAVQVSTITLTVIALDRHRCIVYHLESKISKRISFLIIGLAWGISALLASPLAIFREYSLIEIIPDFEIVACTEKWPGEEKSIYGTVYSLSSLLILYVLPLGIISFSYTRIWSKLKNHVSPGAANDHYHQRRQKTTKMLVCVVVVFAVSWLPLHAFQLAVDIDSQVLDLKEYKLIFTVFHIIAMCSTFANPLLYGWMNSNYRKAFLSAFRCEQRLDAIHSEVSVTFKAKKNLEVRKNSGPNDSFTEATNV
# NPY Y1 blocker: blocks the human neuropeptide Y Y1 receptor | P25929 | 200,000 tested, 1% active | HEK293-CNG Y1 cells, membrane potential fluorescence; NPY at EC95, then isoproterenol | inhibition, % at 3.6 µM | AID 1040;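 active means inhibition above the campaign mean inhibition of all tested compounds plus 3 SD, cut at about 20% in these data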;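 further: 0% = DMSO wells given NPY plus isoproterenol and 100% = isoproterenol alone without NPY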
#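 Assay system: HEK293 cells with Y1 receptor plus CNG channel | Probe or stimulus: NPY (25 nM), isoproterenol (1 µM), Ro 20-1724 (25 µM) | Timing: Compound incubation 1 h at room temperature, readout 45 min post-stimulation | Measured by: Membrane-potential fluorescent dye readout | Benchmarks: High control isoproterenol alone, low control NPY with isoproterenol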
# Measles CPE: protection of cells from measles virus. protection (pct of control), % at 4 µM. Measles virus-infected cells, CPE protection, absorbance. AID 841. 140,000 tested, 1.5% active; in the data active means protection mostly above about 24%, no sharp cut-off; inactive means mostly below about 26%
# Rad51 HR inh: Rad51 (human) homologous recombination inhibition; inhibition, % at 10 µM; 200,000 tested, 0.085% active; AID 1385; Q06609; hRad51 DNA strand exchange, fluorescence dequenching;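 active means inhibition above 40% at the single screening dose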;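 further: 0% = DMSO control wells and 100% = blanks with heterologous ssDNA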
#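 System: human Rad51 nucleoprotein filaments preassembled on unlabelled ssDNA. Reagent: labelled 47-mer dsDNA for strand exchange. Schedule: 30-min compound preincubation and 15-min exchange, both room temperature. Measured by: FRET fluorescence dequenching, excitation 485 nm, emission 520 nm. Read-out: Fluorescence-based percent inhibition, control- and blank-normalised. Benchmarks: plate controls and plate blanks.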
# NPY-Y2 PAM-ag: potentiates or activates human NPY-Y2 receptor. cells expressing NPY-Y2, potentiator/agonist read-out. activation, % at 3.6 µM. 220,000 tested, 0.45% active; in the data active means activation above about 27%;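 further: cells stimulated with NPY near EC25 plus isoproterenol at EC100; 0% = vehicle plus submaximal agonist and 100% = vehicle plus saturating agonist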
# An asterisk follows results filed as active; . = not tested or not shown.
SMILES,NPY-Y1 PAM-ag,NPY-Y2 antag,NPY Y1 blocker,Measles CPE,Rad51 HR inh,NPY-Y2 PAM-ag
Cc1ccc(CNC(=O)CN(C)S(=O)(=O)c2cccs2)cc1,-18,.,1,.,-4,-8
Cc1ccc2nc(-c3ccc(NS(C)(=O)=O)cc3)cc(-c3ccccc3)c2c1,-20,-1,-4,42*,-7,-18
CCOC(=O)c1cnn2cc(-c3[nH]ncc3[N+](=O)[O-])cnc12,0,1,1,33*,9,6
CC(C)N1C(=O)CCC1C(=O)NCCc1ccc(Cl)cc1 (centres undefined),12,2,3,30*,.,1
CC(C)(C)c1ccc(OCc2nnc(SCC(N)=O)n2N)cc1,8,.,0,.,-7,-17
O=C1c2ccccc2C(=O)N1CSc1nnc2c3ccccc3n(CCc3ccccc3)c2n1,0,3,4,34,3,11
O=C1c2ccccc2C(=O)c2c(Nc3ccc(CCO)cc3)ccc(O)c21,121*,.,.,.,18,117*
O=C1Nc2ccccc2N(O)N1c1cc(-c2cccc(Cl)c2)no1,-8,3,2,33*,4,0
CCN(Cc1cc(=O)[nH]c2ccccc12)C(=O)c1ccc(C)cc1,-2,.,.,.,-3,-15
O=C(Nc1nnc(COc2ccccc2)s1)c1ccco1,-21,3,-4,45*,-4,5
CCc1ccc(-c2nn(Cc3ccccc3)cc2/C=C/C(=O)O)cc1,-12,6,-2,11,10,-23
Cc1nc2ccc(NC(=O)c3cccc(C(F)(F)F)c3)cc2o1,2,0,3,61*,-11,1
O=C(NCCSCc1c(F)cccc1Cl)c1ccc(CN2CCOCC2)cc1,4,3,-4,8,.,2
CC(C)(C)c1ccc(/C=C/C(=O)N2CCc3ccccc3C2)cc1,-47,10,8,18,3,-36
CC1CC(c2ccccc2)n2nc(N3C(=O)c4ccccc4C3=O)nc2N1 (centres undefined),-8,-3,-7,27*,-2,-12
COc1cc(-c2nnc(-c3ccncc3)o2)ccc1OCc1ccccc1,-4,-2,6,91*,2,5
COc1cccc(C(=O)NNC(=S)NC2CCCCC2)c1,0,1,4,25*,-3,6
CN1CCN(CCCNC(=O)Nc2cccc3ccccc23)CC1,1,3,0,44*,.,1
Cc1[nH]nc2c1C(=O)CCC2,1,0,6,24,86*,13
CCOc1ccc2nc(SCC(=O)Nc3cc4c(cc3C(C)=O)OCO4)[nH]c2c1,-28,3,3,12,-3,-3
Cc1cc(C)nc(NS(=O)(=O)c2ccc(NC(=O)CSc3nc(-c4ccccc4)c(C#N)c(=O)[nH]3)cc2)n1,1,.,0,.,9,5
CC(C)(C)NS(=O)(=O)c1ccc(OCC(=O)NCCC2=CCCCC2)cc1,-1,-1,-3,21,-8,5
COC(=O)CNC(=O)c1nn(-c2cccc(OC)c2)c(=O)c2ccccc12,7,3,2,44*,2,0
CC(C)(Nc1ccccc1)C(=O)c1ccccc1,13,3,3,32*,14,3
O=C1OCc2ccc(NS(=O)(=O)c3ccc(C(F)(F)F)cc3)cc21,21,.,.,.,.,-2
SMILES,NPY-Y1 PAM-ag,NPY-Y2 antag,NPY Y1 blocker,Measles CPE,Rad51 HR inh,NPY-Y2 PAM-ag
CCN(CC)S(=O)(=O)c1ccc(N2CCCC2)c(NC(=O)CC(C)(C)C)c1,0,.,.,.,-20,-3
COC(=O)CSc1nc2ccc(NC(=O)c3ccccc3C(=O)N3CCOCC3)cc2s1,109*,2,-16,22,-2,95*
CS(=O)(=O)Nc1nc2n(n1)C(c1ccc(F)cc1)CC(c1ccccc1)N2 (centres undefined),2,.,.,.,9,-2
COc1ccc(Oc2cccc(Cl)c2CNC(=O)c2ccccc2C(=O)O)cc1,-6,.,.,.,-2,-3
NC(=O)CSc1nnc(-c2ccccn2)n1Cc1ccco1,0,.,.,.,.,-6
Fc1ccc(NC(=S)NNc2ncc(C(F)(F)F)cc2Cl)c(F)c1,8,.,13,.,-2,1
CCc1ccc(N2CC(C(=O)Nc3nccs3)CC2=O)cc1 (centres undefined),13,-2,2,35*,-7,6
CCc1ccc(NC(=O)c2cc(C)on2)cc1,1,0,-2,18,5,-5
O=C(NCc1nc2ccccc2[nH]1)c1ccc(Cl)c(S(=O)(=O)N2CCCC2)c1,-16,1,-5,4,-6,-5
Cc1ccc(NC(=O)CN(C)Cc2nc3c(Br)cc(Br)cc3c(=O)[nH]2)cc1,11,.,4,.,-6,9
O=C(c1cnccn1)N(Cc1ccco1)C1(C(=O)NC2CCCC2)CCCCC1,4,33*,42*,10,8,-3
COc1ccc(CC2(CO)CCN(Cc3ccncc3)CC2)cc1,-24,.,0,.,-4,1
CCCn1nc(C(=O)OCC(=O)Nc2cccc(OC)c2)c2ccccc2c1=O,-29,.,5,.,16,-4
CC(NC(=O)c1ccc(F)cc1)c1ccccc1 (centres undefined),4,1,-5,38*,9,-4
CCN1CCN(C(c2nnnn2Cc2ccc3c(c2)OCO3)C(C)C)CC1 (centres undefined),-39,0,4,56*,2,0
COCCN(C(=O)Cc1cccs1)c1nnc(-c2cccnc2)s1,9,0,-1,20*,3,-9
CC(C)[C@H](NC(=O)[C@@H]1Cc2ccccc2CN1C(=O)OC(C)(C)C)C(=O)NCC1CCC(C(=O)O)CC1 (some centres undefined),31,.,.,.,-10,15
COCCNC(=O)c1ccc(NC(C)=O)cc1,-4,4,-5,52*,-1,-7
Cc1cc(C)n(-c2nc(SCCN(C)C)c3c4c(sc3n2)CCCC4)n1,-181,101*,92*,7,-8,-53
CC(=O)N1CCN(c2nc(CC(C)C)c3c(c2C#N)CCC3)CC1,7,2,4,2,.,-25
CC(CCc1ccccc1)NCC(O)COc1ccccc1 (centres undefined),104*,.,-10,.,6,100*
Cc1cc[n+](C(C)C(=O)c2ccc(-c3ccccc3)cc2)cc1 (centres undefined),9,.,4,.,9,2
Cc1nn(C)c(Oc2ccccc2)c1CCNC(=O)C(C)(C)C,13,.,-2,.,.,-7
O=C(NCc1ccc2c(c1)OCO2)c1cc2ccccc2o1,-14,8,9,19,-2,-15
Cc1c(CN(C)C)c2c(n1C)C(=O)c1ccc(Br)cc1-2,13,1,1,3,-3,-3
Cc1ccc(Cn2ncc3c(N4CCN(c5ccccc5C)CC4)ncnc32)cc1,-20,12,27*,2,-10,-14

# Source: PubChem (several laboratories)
